# Results: ChEMBL document CHEMBL1124123, “Graphics computer-aided receptor mapping as a predictive tool for drug design: development of potent, selective, and stereospecific ligands for the 5-HT1A receptor” (J Med Chem, 1988)
# Columns and labels:
# [1] = target: T1, 5-hydroxytryptamine receptor 1A (Rattus norvegicus, UniProt P19327); test: Binding affinity towards 5-hydroxytryptamine 1A receptor in rat frontal cortex using [3H]8-OH-DPAT as a radioligand; format: tissue-based
# T1 sequence (P19327 whole entry): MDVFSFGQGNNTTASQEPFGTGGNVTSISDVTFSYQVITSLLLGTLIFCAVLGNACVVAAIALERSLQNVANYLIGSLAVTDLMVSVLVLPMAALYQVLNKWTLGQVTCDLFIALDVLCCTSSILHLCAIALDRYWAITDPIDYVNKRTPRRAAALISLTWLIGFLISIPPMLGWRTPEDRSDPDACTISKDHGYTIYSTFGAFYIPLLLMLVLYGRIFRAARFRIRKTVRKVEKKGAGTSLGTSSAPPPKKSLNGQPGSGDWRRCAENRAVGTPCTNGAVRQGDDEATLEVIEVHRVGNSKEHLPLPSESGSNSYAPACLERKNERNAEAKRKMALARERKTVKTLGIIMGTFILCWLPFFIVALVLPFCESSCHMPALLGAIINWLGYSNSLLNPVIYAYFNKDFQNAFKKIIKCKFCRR
# D(2) dopamine receptor [2] = target: T2, D(2) dopamine receptor (Rattus norvegicus, UniProt P61169); test: Binding affinity against Dopamine receptor D2 in rat brain membrane using [3H]-8-OH-DPAT as a selective ligand.; format: cell membranes; conditions: in the assay text read “[3H]domperidone as radioligand” for “[3H]-8-OH-DPAT as a selective ligand”
# T2 sequence (P61169 whole entry): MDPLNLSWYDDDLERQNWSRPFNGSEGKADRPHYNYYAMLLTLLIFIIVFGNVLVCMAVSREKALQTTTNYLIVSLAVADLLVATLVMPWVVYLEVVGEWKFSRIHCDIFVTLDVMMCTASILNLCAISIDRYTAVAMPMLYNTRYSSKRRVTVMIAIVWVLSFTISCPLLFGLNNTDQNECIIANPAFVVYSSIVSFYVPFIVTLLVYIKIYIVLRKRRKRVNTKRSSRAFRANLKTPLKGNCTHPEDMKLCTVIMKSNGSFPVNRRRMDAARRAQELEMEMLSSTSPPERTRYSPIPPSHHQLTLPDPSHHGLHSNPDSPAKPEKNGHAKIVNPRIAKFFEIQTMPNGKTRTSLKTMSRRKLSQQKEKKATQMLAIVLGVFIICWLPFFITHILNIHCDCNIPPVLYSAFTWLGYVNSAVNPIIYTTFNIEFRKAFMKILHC
# Procedure, shortened: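 D2 receptor binding in rat brain, using [3H]domperidone as the radioligand.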
# [3] = target: T3, Adrenergic receptor alpha-1 (Rattus norvegicus, UniProt P15823+P23944+P43140); test: Binding affinity against alpha-1 adrenergic receptor in rat brain membrane using […] as a selective ligand.; format: cell membranes
# T3 sequence (P15823 whole entry): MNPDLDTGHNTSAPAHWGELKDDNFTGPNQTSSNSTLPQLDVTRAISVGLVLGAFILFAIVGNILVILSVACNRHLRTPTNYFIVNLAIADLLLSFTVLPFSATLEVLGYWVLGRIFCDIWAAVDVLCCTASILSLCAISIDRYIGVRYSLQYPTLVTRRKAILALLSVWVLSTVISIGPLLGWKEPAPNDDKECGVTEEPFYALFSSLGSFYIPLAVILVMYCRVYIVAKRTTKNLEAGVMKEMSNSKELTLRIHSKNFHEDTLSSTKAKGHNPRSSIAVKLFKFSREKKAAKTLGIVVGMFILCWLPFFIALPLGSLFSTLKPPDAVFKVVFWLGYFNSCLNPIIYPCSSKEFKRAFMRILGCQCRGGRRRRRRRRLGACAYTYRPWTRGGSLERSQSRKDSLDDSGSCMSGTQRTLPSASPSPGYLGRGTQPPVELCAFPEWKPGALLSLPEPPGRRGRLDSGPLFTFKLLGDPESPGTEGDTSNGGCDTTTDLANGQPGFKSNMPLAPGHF
# T3 sequence (P23944 whole entry): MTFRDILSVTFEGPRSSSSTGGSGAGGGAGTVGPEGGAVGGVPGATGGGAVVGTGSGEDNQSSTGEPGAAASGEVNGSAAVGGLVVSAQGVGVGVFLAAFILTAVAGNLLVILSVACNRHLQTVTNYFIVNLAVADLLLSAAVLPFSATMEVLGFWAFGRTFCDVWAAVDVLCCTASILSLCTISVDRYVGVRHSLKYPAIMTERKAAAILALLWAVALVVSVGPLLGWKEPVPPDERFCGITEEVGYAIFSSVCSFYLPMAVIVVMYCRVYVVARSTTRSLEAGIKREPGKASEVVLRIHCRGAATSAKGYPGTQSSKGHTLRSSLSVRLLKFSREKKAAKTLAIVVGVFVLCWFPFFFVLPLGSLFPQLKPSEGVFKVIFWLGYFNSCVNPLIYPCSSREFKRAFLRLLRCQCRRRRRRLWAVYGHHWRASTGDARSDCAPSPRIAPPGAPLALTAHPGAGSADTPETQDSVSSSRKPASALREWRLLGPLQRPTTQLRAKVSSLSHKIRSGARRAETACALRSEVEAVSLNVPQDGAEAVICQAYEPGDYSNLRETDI
# T3 sequence (P43140 whole entry): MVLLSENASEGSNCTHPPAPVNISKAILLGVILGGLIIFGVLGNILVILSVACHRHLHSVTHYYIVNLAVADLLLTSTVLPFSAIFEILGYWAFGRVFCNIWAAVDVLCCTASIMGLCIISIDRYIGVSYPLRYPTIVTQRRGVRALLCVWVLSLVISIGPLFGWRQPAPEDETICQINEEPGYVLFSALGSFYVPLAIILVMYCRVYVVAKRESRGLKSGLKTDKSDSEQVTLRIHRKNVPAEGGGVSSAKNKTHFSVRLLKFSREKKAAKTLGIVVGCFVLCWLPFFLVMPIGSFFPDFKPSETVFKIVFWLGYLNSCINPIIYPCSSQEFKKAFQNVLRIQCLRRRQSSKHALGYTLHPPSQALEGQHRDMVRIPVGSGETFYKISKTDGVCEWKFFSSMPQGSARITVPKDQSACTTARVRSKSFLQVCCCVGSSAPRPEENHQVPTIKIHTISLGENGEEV
# Procedure, shortened: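 Alpha1-adrenergic binding in rat brain, using [3H]prazosin as the radioligand.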
# [4] = target: T4, Adrenergic receptor alpha-2 (Rattus norvegicus, UniProt P22086+P19328+P22909); test: Binding affinity against alpha-2 adrenergic receptor in rat brain membrane using […] as a selective ligand.; format: cell membranes
# T4 sequence (P22086 whole entry): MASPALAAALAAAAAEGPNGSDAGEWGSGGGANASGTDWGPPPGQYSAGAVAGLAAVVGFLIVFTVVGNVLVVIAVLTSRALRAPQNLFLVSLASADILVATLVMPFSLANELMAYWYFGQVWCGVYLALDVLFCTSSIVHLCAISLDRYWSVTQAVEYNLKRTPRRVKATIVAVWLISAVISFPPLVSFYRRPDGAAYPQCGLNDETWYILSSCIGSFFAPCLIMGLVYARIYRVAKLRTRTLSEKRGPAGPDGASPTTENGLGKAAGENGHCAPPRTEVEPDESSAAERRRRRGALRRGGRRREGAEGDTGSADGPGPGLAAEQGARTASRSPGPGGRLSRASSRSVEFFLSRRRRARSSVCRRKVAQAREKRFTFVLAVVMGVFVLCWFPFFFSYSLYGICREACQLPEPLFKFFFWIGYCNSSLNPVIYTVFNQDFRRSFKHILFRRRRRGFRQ
# T4 sequence (P19328 whole entry): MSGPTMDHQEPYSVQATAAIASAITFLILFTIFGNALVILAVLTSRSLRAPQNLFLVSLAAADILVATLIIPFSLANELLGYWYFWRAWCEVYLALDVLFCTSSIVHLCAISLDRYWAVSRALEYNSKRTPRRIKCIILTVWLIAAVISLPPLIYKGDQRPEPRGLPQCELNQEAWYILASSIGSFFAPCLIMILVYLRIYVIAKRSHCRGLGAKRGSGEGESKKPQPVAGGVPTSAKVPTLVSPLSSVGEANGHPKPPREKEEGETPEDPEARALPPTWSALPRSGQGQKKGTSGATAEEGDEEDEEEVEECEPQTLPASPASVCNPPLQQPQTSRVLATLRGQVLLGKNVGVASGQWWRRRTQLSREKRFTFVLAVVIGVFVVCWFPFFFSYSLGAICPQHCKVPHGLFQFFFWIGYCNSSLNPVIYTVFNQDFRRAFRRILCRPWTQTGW
# T4 sequence (P22909 whole entry): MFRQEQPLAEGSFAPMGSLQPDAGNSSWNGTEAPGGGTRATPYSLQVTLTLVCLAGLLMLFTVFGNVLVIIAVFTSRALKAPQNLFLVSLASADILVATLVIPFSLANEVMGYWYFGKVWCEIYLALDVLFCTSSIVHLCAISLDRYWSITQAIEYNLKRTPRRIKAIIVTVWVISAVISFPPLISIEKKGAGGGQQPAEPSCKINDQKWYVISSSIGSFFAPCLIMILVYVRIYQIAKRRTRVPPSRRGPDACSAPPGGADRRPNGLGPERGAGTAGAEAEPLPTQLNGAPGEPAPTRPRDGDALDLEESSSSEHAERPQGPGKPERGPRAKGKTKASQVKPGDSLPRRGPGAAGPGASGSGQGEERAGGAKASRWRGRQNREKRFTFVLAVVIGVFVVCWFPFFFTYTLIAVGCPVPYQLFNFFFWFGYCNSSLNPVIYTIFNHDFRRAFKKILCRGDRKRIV
# Procedure, shortened: (§1)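 Alpha2-adrenergic sites in rat brain were labelled with [3H]clonidine for radioligand binding.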
# [5] = target: T5, Serotonin 2 (5-HT2) receptor (Rattus norvegicus, UniProt P30994+P08909+P14842); test: Binding affinity towards 5-hydroxytryptamine 2 receptor in rat brain membrane using […] as a selective ligand.; format: cell membranes
# Procedure, shortened: (§2)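 5-HT2 sites in rat brain were labelled with [3H]ketanserin in a radioligand receptor binding assay.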
# [6] = target: T6, 5-hydroxytryptamine receptor 1B (Rattus norvegicus, UniProt P28564); test: Binding affinity against 5-HT1B receptor in rat brain membrane using [3H]-5-HT in the presence of 8-OH-DPAT.
# T6 sequence (P28564 whole entry): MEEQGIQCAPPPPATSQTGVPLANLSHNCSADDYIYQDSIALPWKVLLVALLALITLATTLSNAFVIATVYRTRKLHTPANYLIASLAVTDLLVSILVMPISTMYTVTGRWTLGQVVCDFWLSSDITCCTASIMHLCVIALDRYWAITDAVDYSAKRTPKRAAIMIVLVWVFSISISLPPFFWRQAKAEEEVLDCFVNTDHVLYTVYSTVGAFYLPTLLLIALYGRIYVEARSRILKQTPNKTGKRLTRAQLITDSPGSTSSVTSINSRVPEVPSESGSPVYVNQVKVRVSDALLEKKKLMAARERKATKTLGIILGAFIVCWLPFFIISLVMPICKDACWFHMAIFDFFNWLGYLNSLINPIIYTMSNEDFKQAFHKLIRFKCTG
# [7] = target: T1, 5-hydroxytryptamine receptor 1A; test: Binding affinity towards 5-hydroxytryptamine 1A receptor in rat brain membrane using [3H]8-OH-DPAT as a selective ligand.; format: cell membranes
# D(2) dopamine receptor [8] = target: T2, D(2) dopamine receptor; test: Binding affinity against Dopamine receptor D2 in rat brain membrane using [3H]domperidone as radioligand.
# [9] = target: T5, Serotonin 2 (5-HT2) receptor; test: (§3) Binding affinity towards 5-hydroxytryptamine 2 receptor in rat frontal cortex using [3H]ketanserin as radioligand
# [10] = target: T5, Serotonin 2 (5-HT2) receptor; test: as §3; format: tissue-based; procedure, shortened: as §2
# [11] = target: T6, 5-hydroxytryptamine receptor 1B; test: Binding affinity towards 5-HT1B receptor in rat brain membrane using [3H]8-OH-DPAT as a selective ligand.; format: cell membranes
# [12] = target: T6, 5-hydroxytryptamine receptor 1B; test: Binding affinity against 5-HT1B receptor in rat frontal cortex using [3H]-5-HT in presence of 0.1 uM […]; format: tissue-based
# [13] = target: T4, Adrenergic receptor alpha-2; test: Binding affinity against alpha-2 adrenergic receptor in rat brain membrane using […].; format: cell membranes; procedure, shortened: as §1
SMILES,IC50 [1] [nM],IC50 (D(2) dopamine receptor [2]) [nM],Log IC50 [3],Log IC50 [4],Log IC50 [5],IC50 [6] [nM],IC50 [7] [nM],also measured
O=C1CC2(CCCC2)CC(=O)N1CCCCNCC1COc2ccccc2O1 (stereo unspecified),0.794,158,-7.8,-6.4,-6.2,631,–,–
O=C1CC2(CCCC2)CC(=O)N1CCCCNCC1COc2cc3ccccc3cc2O1 (stereo unspecified),–,–,-5.3,–,–,–,316,–
O=C1CC2(CCCC2)CC(=O)N1CCCCNCC1COc2c(ccc3ccccc23)O1 (stereo unspecified),794,–,-5.2,< -5,-5.9,3160,–,IC50 (D(2) dopamine receptor [8]): 316 nM
CCCN(CCC)C1CCc2cccc(O)c2C1 (stereo unspecified) [8-OH-DPAT],–,–,–,–,–,–,–,Log IC50 [9]: -5
CSc1ccc2c(c1)[C@@H](N1CCN(C)CC1)Cc1ccccc1S2,95.5,–,–,–,–,–,–,Log IC50 [10]: -8.2; IC50 [11]: 182 nM
O=C(CCCN1CCC2(CC1)C(=O)NCN2c1ccccc1)c1ccc(F)cc1 [SPIPERONE],–,–,–,–,–,–,123,IC50 [12]: 1000 nM
CSc1ccc2c(c1)[C@H](N1CCN(C)CC1)Cc1ccccc1S2,–,–,–,–,–,–,851,IC50 [12]: 3240 nM; Log IC50 [9]: -8.25
O=C1CC2(CCCC2)CC(=O)N1CCCCNCC1COc2ccc3ccccc3c2O1 (stereo unspecified),5.01,158,-6.1,< -5,-6.8,398,–,–
O=C1CC2(CCCC2)CC(=O)N1CCCCNC[C@@H]1COc2ccccc2O1,–,2510,-7.2,–,-6.1,5010,20,Log IC50 [13]: -6.2
O=C1CC2(CCCC2)CC(=O)N1CCCCNC[C@H]1COc2ccccc2O1,0.631,79.4,-8,-6.3,-6.7,794,–,–
